Beta apoptosis = beta cell apoptosis inhibition; INS-1E cytokine-induced death, ATP luminescence, 48 h; percent of positive-control rescue, neutral wells zero; protection from apoptosis, % (test concentration not listed); actives 0.8% (n = 300,000); AID 435005;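 active = Every replicate reaches about 75%, or at least half do and their mean reaches it too, limit read from the data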;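 also: higher means more ATP so stronger rescue from cytokine killing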
TMEM16A act = activates or potentiates the mouse TMEM16A chloride channel | Q8BHY3 | HEK293 TMEM16A/YFP-H148Q/I152L, iodide quench fluorescence; hits give low values | B-score at 10 µM | actives 0.3% (n = 340,000) | AID 623877;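 active = fluorescence-ratio B-score plate-corrected deviation score at least 3 library SD below zero, with starting fluorescence score within 5 deviations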;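 also: channel opened by trigger with iodide after compound preincubation; score built on the fluorescence ratio of max minus min over baseline; more negative score means more quench and so TMEM16A activation or potentiation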
MC4R antag cAMP = blocks human MC4R cAMP signaling | P32245 | MC4R-expressing cells, MTII-stimulated cAMP, LANCE TR-FRET | inhibition, % at 6.5 µM | actives 0.48% (n = 360,000) | AID 540295;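 active = inhibition above its plate's cutoff, the mean of tested wells on that plate plus 3 SD, cut at about 29% in these data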
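Material: U2OS-MC4R stable cell line | Reagent: Melanotan II challenge after compound preincubation | Doses: One concentration, 6.5 µM nominal | Incubation: 30-min compound preincubation, 1-h Melanotan II challenge, 1-h detection, room temperature | Signal: TR-FRET cAMP assay | Replicates: One well per compound, no replicates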
MC4R barr agon = human MC4R agonism via beta-arrestin; U2OS MC4R beta-arrestin complementation, luminescence; percent of melanotan II response, DMSO zero; activation, % at 8.9 µM; actives 0.98% (n = 360,000); AID 540308;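 active = activation above a per-plate cutoff, the mean activation of sample wells on that plate plus 3 SD, cut at about 8% in these data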
TMEM16A inh = mouse TMEM16A channel inhibition, primary screen | AID 588511 | HEK293 TMEM16A/YFP iodide influx fluorescence, ionomycin | normalized B-score (activity score, 25-100; higher = stronger inhibition) at 10 µM | actives 1.2% (n = 310,000);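 active = ratio plate-corrected score three or more library SD toward inhibition, starting fluorescence score within five deviations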;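 also: score derived from kinetic fluorescence span divided by baseline fluorescence per well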
CSC inhib = blocks cancer stem cells. actives 1.1% (n = 300,000). AID 2717. inhibition, % at 7.5 µM. cancer stem cell-like cells viability, luminescence; in the data active = inhibition above about 75%; tested in HMLE shEcad cells
TMEM16A reconf = reconfirmed blocker of mouse TMEM16A calcium-activated chloride channel; actives 39% (n = 2,300); inhibition, % at 10 µM; shares compounds with TMEM16A inh; HEK293 TMEM16A/YFP-H148Q, iodide quench fluorescence; ionomycin added to raise cell calcium;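 active = mean duplicate percent inhibition, scaled so buffer wells are 0 and the reference blocker 100, over three buffer SD above buffer mean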
HEK293 Ca mobil = alters calcium mobilization in TMEM16A HEK293 cells, counter-screen. shares compounds with TMEM16A inh. TMEM16A/YFP HEK293, Fluo4 calcium mobilization. calcium response (% of ionomycin), % at 10 µM. actives 2% (n = 2,300);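 active = duplicate-averaged calcium signal over 20% of the ionomycin maximum, relative to buffer baseline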;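 also: each well's signal is peak minus trough fluorescence divided by its pre-addition baseline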
YFP-HEK293 quench = parental YFP-HEK293 iodide quench counter-screen activity; shares compounds with TMEM16A inh; ionomycin; YFP ratio F(max-min)/F0 at 10 µM; 2,300 tested, under 10 active; AID 652233;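 active = yellow fluorescent protein signal ratio exceeding the buffer control mean by over 5 SD of those controls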;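 also: ratio is mean of duplicate wells from kinetic YFP trace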
ClC-1 rat inh = blocks the rat ClC-1 voltage-dependent chloride channel; shares compounds with TMEM16A inh; CHO ClC-1-YFP, iodide influx fluorescence quench; iodide control reads 0, buffer control 100; ratio percent, % at 10 µM; 2,300 tested, under 10 active;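 active = duplicate-mean ratio percent above the mean of iodide-only control wells, which defines zero, plus 5 of their SD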;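 also: higher percent means stronger block of ClC-1 iodide influx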
Target sequence (P35524 whole entry, looked up): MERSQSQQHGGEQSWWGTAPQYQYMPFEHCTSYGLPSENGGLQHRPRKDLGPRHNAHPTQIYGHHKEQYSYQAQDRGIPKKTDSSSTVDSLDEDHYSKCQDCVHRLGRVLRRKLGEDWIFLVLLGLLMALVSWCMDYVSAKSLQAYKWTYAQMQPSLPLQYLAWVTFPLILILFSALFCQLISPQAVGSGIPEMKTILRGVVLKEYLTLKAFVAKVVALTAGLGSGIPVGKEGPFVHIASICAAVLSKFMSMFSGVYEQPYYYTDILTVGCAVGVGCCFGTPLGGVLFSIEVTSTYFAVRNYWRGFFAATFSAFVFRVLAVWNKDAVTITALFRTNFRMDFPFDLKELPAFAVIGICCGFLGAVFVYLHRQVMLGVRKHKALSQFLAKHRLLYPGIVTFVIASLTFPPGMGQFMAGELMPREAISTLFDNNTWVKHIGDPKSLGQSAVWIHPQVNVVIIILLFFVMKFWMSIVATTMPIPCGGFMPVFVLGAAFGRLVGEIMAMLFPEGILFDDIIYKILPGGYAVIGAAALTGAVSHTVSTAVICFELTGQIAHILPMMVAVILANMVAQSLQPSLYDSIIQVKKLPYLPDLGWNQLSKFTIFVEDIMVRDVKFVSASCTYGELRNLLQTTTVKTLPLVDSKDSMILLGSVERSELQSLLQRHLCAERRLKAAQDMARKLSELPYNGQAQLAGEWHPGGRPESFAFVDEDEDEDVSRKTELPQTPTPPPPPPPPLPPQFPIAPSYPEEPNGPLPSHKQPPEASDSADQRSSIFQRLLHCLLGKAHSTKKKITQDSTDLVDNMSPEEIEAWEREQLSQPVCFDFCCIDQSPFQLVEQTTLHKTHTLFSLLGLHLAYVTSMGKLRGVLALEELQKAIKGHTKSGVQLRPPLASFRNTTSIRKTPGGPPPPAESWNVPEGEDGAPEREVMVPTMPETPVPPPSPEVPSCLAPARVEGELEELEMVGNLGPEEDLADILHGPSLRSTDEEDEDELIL
Of the large screens only hits and unclear results are named; the others gave an inactive call (follow-up assays come after a bar, where shown). An excerpt weighted towards active compounds, which were near 3.8% of everything screened.

COc1cc(C)c2c(c1OC)C(=O)CC2	none (no result: Beta apoptosis, TMEM16A inh, CSC inhib)
COc1ccc(Cl)cc1C1=NOC2(CCC2)C(=O)N1Cc1ccc(NC(C)=O)cc1	none (no result: Beta apoptosis, TMEM16A act, TMEM16A inh, CSC inhib)
Cc1ccc(C(C)C)cc1OCC(=O)Nc1ccc(N2CCCCC2)cc1	TMEM16A inh 25 | TMEM16A reconf inactive | HEK293 Ca mobil inactive | YFP-HEK293 quench inactive | ClC-1 rat inh inactive
COc1ccc(-c2cc(C(=O)N3CCN(S(=O)(=O)c4ccc(C)cc4)CC3)[nH]n2)cc1	none (no result: CSC inhib)
Cc1nc2ccc(NS(=O)(=O)c3cccc([N+](=O)[O-])c3)cc2s1	none (no result: TMEM16A inh)
CN(c1cccc(NC(=O)CSc2ccc(Cl)cc2)c1)S(C)(=O)=O	TMEM16A inh 100 | TMEM16A reconf 28% | HEK293 Ca mobil inactive | YFP-HEK293 quench inactive | ClC-1 rat inh inactive
COC(=O)C(C)(C)ONC(=O)Nc1ccccc1Br	TMEM16A inh 25 | TMEM16A reconf inactive | HEK293 Ca mobil inactive | YFP-HEK293 quench inactive | ClC-1 rat inh inactive
CCN1CCN(Cc2ccc(NC(=O)c3cc(NC(=O)c4cc(C)on4)cc(OC)c3)cc2C(F)(F)F)CC1	none
CCN(CC)S(=O)(=O)c1ccc(Cl)c(NC(=O)COC(=O)c2ccc(O)cc2)c1	TMEM16A inh 25 | TMEM16A reconf 45% | HEK293 Ca mobil inactive | YFP-HEK293 quench inactive | ClC-1 rat inh inactive
CCCn1nc(C(=O)NNC(=O)c2cccc(C)c2)c2ccccc2c1=O	none (no result: TMEM16A inh)
Cc1ccc(S(=O)(=O)N2CCOCC2)cc1C(=O)OCC(=O)NCCc1ccccc1	none (no result: TMEM16A inh)
Nc1ccccc1C(=O)NNc1c2ccccc2nc2ccccc12	none
Cc1occc1C(=O)Nc1ccc(Br)cc1F	TMEM16A inh 100 | TMEM16A reconf inactive | HEK293 Ca mobil inactive | YFP-HEK293 quench inactive | ClC-1 rat inh inactive
CC1CN(CC(O)c2ccc(Br)cc2)CCO1 (centres undefined)	none (no result: Beta apoptosis, TMEM16A inh, CSC inhib)
Fc1ccc(NC(=S)NNc2ncc(C(F)(F)F)cc2Cl)c(F)c1	TMEM16A inh 25 | TMEM16A reconf 30% | HEK293 Ca mobil inactive | YFP-HEK293 quench inactive | ClC-1 rat inh inactive
OC(c1ccccc1)(c1nc(-c2cc(F)cc(F)c2)cs1)C(F)(F)F (centres undefined)	none (no result: Beta apoptosis, TMEM16A act, TMEM16A inh, CSC inhib)
CCO[C@@H]1OC(C(N)=O)=C[C@H](c2coc3ccccc3c2=O)[C@H]1CCCO	TMEM16A inh 25 | TMEM16A reconf inactive | HEK293 Ca mobil inactive | YFP-HEK293 quench inactive | ClC-1 rat inh inactive
O=C(Nc1ccc(F)cc1F)c1c(C(F)(F)F)ccnc1Oc1ccccc1	none
CCOC(=O)CNC(=O)CSc1nc2sc(C)c(C)c2c(=O)n1C	none | TMEM16A reconf inactive | HEK293 Ca mobil inactive | YFP-HEK293 quench inactive | ClC-1 rat inh inactive
Cc1ccc(C)n1-n1c(C)nc2sc(-c3ccccc3)cc2c1=O	TMEM16A inh 100 | TMEM16A reconf inactive | HEK293 Ca mobil inactive | YFP-HEK293 quench inactive | ClC-1 rat inh inactive
COc1ccc(CCNc2nc(-c3sc(C)nc3C)cs2)cc1OC	TMEM16A inh 100 | TMEM16A reconf 34% | HEK293 Ca mobil inactive | YFP-HEK293 quench inactive | ClC-1 rat inh inactive
CC(=O)Oc1ccc(/C(C)=N\N2CCN(Cc3ccc(Cl)cc3)CC2)cc1	none
COc1cc(F)cc(-c2ccc3c(c2)c(-c2cccs2)c(-c2cc(OC)cc(OC)c2)n3C)c1	CSC inhib inconclusive (no result: TMEM16A inh)
CCOC(=O)N1CCN(c2cc(=O)n(-c3ccccc3Cl)c(=O)[nH]2)CC1	none
COc1ccc(OCCN2CCC(C(=O)NC(c3ccsc3)c3ccccc3C)CC2)cc1 (centres undefined)	none (no result: Beta apoptosis, TMEM16A act, TMEM16A inh, CSC inhib)
CCOC(=O)N1CCN(C(=O)C2CCCN(Cc3nc(-c4ccc(Cl)cc4)oc3C)C2)CC1 (centres undefined)	TMEM16A inh 25 | TMEM16A reconf inactive | HEK293 Ca mobil inactive | YFP-HEK293 quench inactive | ClC-1 rat inh inactive
COC(=O)c1cc(=O)n(Cc2cccs2)c(=NCc2cccs2)s1	TMEM16A inh 25 | TMEM16A reconf inactive | HEK293 Ca mobil inactive | YFP-HEK293 quench inactive | ClC-1 rat inh inactive
Cc1cccc(C)c1NS(=O)(=O)c1ccc(-c2cnc(C3CC3)o2)cc1	TMEM16A inh 25 (no result: Beta apoptosis, CSC inhib) | TMEM16A reconf 29% | HEK293 Ca mobil inactive | YFP-HEK293 quench inactive | ClC-1 rat inh inactive
Cc1cc2c(c(=O)o1)C(c1cccs1)C(C#N)=C(N)O2 (centres undefined)	none
CCOC(=O)C1=C(C)N=c2s/c(=C/c3ccc(OCC(=O)O)cc3)c(=O)n2C1c1ccc(SC)cc1 (centres undefined)	none (no result: Beta apoptosis, CSC inhib)
COc1ccc2cc3cc(C(=O)Nc4ccc5c(c4)OCO5)oc3nc2c1	TMEM16A inh 100, CSC inhib inconclusive | TMEM16A reconf inactive | HEK293 Ca mobil inactive | YFP-HEK293 quench inactive | ClC-1 rat inh inactive
COc1ccc2[nH]c(=O)c(CN(C(=O)C(C)C)c3ccccc3OC)cc2c1	none
C=CCN1C(=O)c2ccc(C(=O)N3CCN(c4ccccc4OC)CC3)cc2C1=O	none
O=C(NC(=S)NCc1ccccc1)c1cccc([N+](=O)[O-])c1	none (no result: Beta apoptosis)
CCCCCCNC(=O)CC(c1ccccc1)c1cc(Br)ccc1O (centres undefined)	TMEM16A inh 100 (no result: CSC inhib) | TMEM16A reconf 47.0% | HEK293 Ca mobil inactive | YFP-HEK293 quench inactive | ClC-1 rat inh inactive
N#CC(c1ccc(F)cc1)c1ccc(C(=O)c2ccc(F)cc2)cc1 (centres undefined)	TMEM16A inh 100 | TMEM16A reconf 28% | HEK293 Ca mobil inactive | YFP-HEK293 quench inactive | ClC-1 rat inh inactive
COc1cc(NS(=O)(=O)c2ccc(OC)c(C)c2C)c(OC)cc1Cl	TMEM16A inh 25 | TMEM16A reconf 54% | HEK293 Ca mobil inactive | YFP-HEK293 quench inactive | ClC-1 rat inh inactive
Cc1c(C(=O)NC(=S)N(Cc2ccccc2)c2ccccn2)cccc1[N+](=O)[O-]	none (no result: TMEM16A inh)
CSc1nc(N)nc2c1ncn2CC(=O)N[C@H](C)c1cccc2ccccc12	none (no result: TMEM16A act, TMEM16A inh, CSC inhib)
NS(=O)(=O)c1ccc2c(c1)C1C=CCC1C(C1CC=CCC1)N2 (centres undefined)	TMEM16A inh 100 | TMEM16A reconf inactive | HEK293 Ca mobil inactive | YFP-HEK293 quench inactive | ClC-1 rat inh inactive
C=C(C)COc1ccc(-c2nc(N)ncc2-c2ccc(OC)c(OC)c2)c(O)c1	none
CCCCOc1nc2ccccc2nc1NS(=O)(=O)c1ccc(F)cc1	TMEM16A inh 25 | TMEM16A reconf inactive | HEK293 Ca mobil inactive | YFP-HEK293 quench inactive | ClC-1 rat inh inactive

Screening data from PubChem BioAssay.
